Test results reported in ChEMBL document CHEMBL1127349, “6,7,8,9-Tetrahydro-N,N-di-n-propyl-3H-benzindol-8-amines. Derivatives as potent and orally active serotonin 5-HT1A receptor agonists” (J Med Chem, 1994).
The source made the active and inactive calls. No cut-off for these calls is given here.

Tests used:
Rattus norvegicus [1] = species on record: Rattus norvegicus; test: Log concentration to inhibit 5-HTP accumulation was determined in rat brain hemispheres; type: functional
Method in brief: (§1)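 Reserpine-pretreated (5 mg/kg sc, 18 h) male Sprague-Dawley rats, 200–300 g; compounds in saline given sc. DOPA and 5-HTP in limbic system, striatum and hemispheres measured by HPLC with electrochemical detection. Dose–response curves of 4–6 doses (n = 4) per area, fitted to variable-slope sigmoid on log data to give ED50.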

Rattus norvegicus [2] = test: The concentration yielding a half maximal decrease of the DOPA was determined in rat brain hemispheres; inactive at 12.5 umol/kg; type: functional, organism-based; method in brief: as §1
D(2) dopamine receptor = D(2) dopamine receptor (Rattus norvegicus, UniProt P61169); test: Displacement of the radioligand [3H]spiperone from D2 receptor
Method in brief: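 Rat striatal membranes in 50 mM potassium phosphate buffer, incubated with 0.5 nM [3H]spiperone (3 mg tissue) 10 min at 37 °C. Nonspecific binding defined with 10 μM 6,7-ADTN. IC50 converted to Ki by Cheng–Prusoff; 3–7 experiments, each concentration in triplicate.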

Rattus norvegicus [3] = test: Ratio of the 5HTP-accumulation decrease in limbic regions after sc and po administration at 10 umol/kg; type: functional, Limbic system
Method in brief: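 Ratio of ED50 for decrease of limbic 5-HTP accumulation after oral versus sc dosing in reserpine-pretreated rats; 5-HTP measured by HPLC with electrochemical detection.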

[4] = Bioavailability in rat (dose 10 uM/kg); type: ADME, organism-based; settings: in vivo
Method in brief: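 Male Sprague-Dawley rats; oral group starved 18 h, compared with iv dosing. Blood sampled up to 12 h, levels by GC/MS. Absolute oral availability F (po/iv) from ratio of AUCs of blood concentration–time curves, po n = 5, iv n = 3.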

[5] = Half life in plasma after administration of 2 umol/kg dose intravenously; type: ADME, organism-based; settings: iv
[6] = Area under the curve after intravenous administration at a dose of 2 umol/kg; type: ADME; settings: in vivo
Rattus norvegicus [7] = species on record: Rattus norvegicus; test: Log concentration to inhibit DOPA accumulation was determined in rat limbic system; type: functional; method in brief: as §1
Rattus norvegicus [8] = species on record: Rattus norvegicus; test: Log concentration to inhibit 5-HTP accumulation was determined in rat limbic system; type: functional; method in brief: as §1
[9] = Maximum concentration in plasma after administration of 10 umol/kg dose perorally; type: ADME, organism-based; set-up: dose 10 umol/kg, route oral; settings: po
Method in brief: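 Male Sprague-Dawley rats starved 18 h, dosed orally. Blood samples over up to 12 h, drug quantified by GC/MS against internal standard (2–1000 pmol/mL standard curve). Cmax read from concentration–time curve; SEM, n = 4–6.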

Rattus norvegicus [10] = species on record: Rattus norvegicus; test: The concentration yielding a half maximal decrease of the 5-HTP was determined in rat limbic system; type: functional; method in brief: as §1
[11] = Time taken to reach maximum concentration after administration of 10 umol/kg dose perorally; type: ADME, organism-based; settings: in vivo, po
Method in brief: (§2)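 Male Sprague-Dawley rats, starved 18 h for the oral arm, dosed iv or po. Blood sampled at intervals up to 12 h. Compound measured by GC/mass spectrometry against an internal standard, with a standard curve over 2–1000 pmol/mL in blank blood. tmax read from concentration–time curves, n = 4–6.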

Rattus norvegicus [12] = species on record: Rattus norvegicus; test: The concentration yielding a half maximal decrease of the 5-HTP was determined in rat brain striatum; type: functional; method in brief: as §1
Rattus norvegicus [13] = species on record: Rattus norvegicus; test: The concentration yielding a half maximal decrease of the 5-HTP was determined in rat brain hemispheres; type: functional; method in brief: as §1
Rattus norvegicus [14] = species on record: Rattus norvegicus; test: Log concentration to inhibit 5-HTP accumulation was determined in rat brain striatum; type: functional; method in brief: as §1
[15] = Time taken to reach maximum concentration after administration of 2 umol/kg dose intravenously; type: ADME, organism-based; settings: in vivo, iv
[16] = Maximum concentration in plasma after administration of 2 umol/kg dose intravenously; type: ADME, organism-based; set-up: dose 2 umol/kg, route intravenous; settings: iv
Rattus norvegicus [17] = species on record: Rattus norvegicus; test: The concentration yielding a half maximal decrease of the DOPA was determined in rat limbic system; type: functional
Rattus norvegicus [18] = test: Motor activity was measured by motility testing on injecting the compound subcutaneously into rats at the dose of 12.5 umol/kg; type: functional
Method in brief: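 Rats given reserpine 5 mg/kg sc 18 h beforehand, then test compound sc in neck (n = 4). Placed singly in photocell motility meters straight after dosing; counts recorded for 30 min, gross behaviour observed throughout. Value as counts/30 min with SEM.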

Rattus norvegicus [19] = test: The concentration yielding a half maximal decrease of the DOPA was determined in rat brain striatum; inactive at 12.5 umol/kg; type: functional, organism-based
Rattus norvegicus [20] = species on record: Rattus norvegicus; test: The concentration yielding a half maximal decrease of the 5-HTP was determined in rat brain striatum.; type: functional
[21] = Maximum concentration in plasma after administration of 4 umol/kg dose intravenously; type: ADME, organism-based; set-up: dose 4 umol/kg, route intravenous; settings: iv
Method in brief: (§3)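 Male Sprague-Dawley rats, iv dosing. Blood sampled at intervals up to 12 h, plasma drug levels by GC/MS with internal standard and a 2–1000 pmol/mL standard curve in blank blood. AUC from total area of concentration–time curve; iv n = 3 (table values SEM, n = 4–6).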

Rattus norvegicus [22] = test: The concentration yielding a half maximal decrease of the DOPA was determined in rat brain hemispheres; Inactive at 12.5 umol/kg; type: functional, organism-based; method in brief: as §1
Rattus norvegicus [23] = species on record: Rattus norvegicus; test: The concentration yielding a half maximal decrease of the 5-HTP was determined in rat brain hemispheres.; type: functional
Rattus norvegicus [24] = species on record: Rattus norvegicus; test: The concentration yielding a half maximal decrease of the DOPA was determined in rat brain striatum; type: functional; method in brief: as §1
Rattus norvegicus [25] = test: Ratio of the 5HTP-accumulation decrease in limbic regions after sc to that of po administration at 10 umol/kg; type: functional, Limbic system
[26] = Area under the curve after intravenous administration at a dose of 4 umol/kg; type: ADME; settings: in vivo; method in brief: as §3
[27] = Time taken to reach maximum concentration after administration of 4 umol/kg dose intravenously; type: ADME, organism-based; settings: in vivo, iv; method in brief: as §2
Rattus norvegicus [28] = species on record: Rattus norvegicus; test: Log concentration to inhibit DOPA accumulation was determined in rat brain striatum; type: functional; method in brief: as §1
Rattus norvegicus [29] = species on record: Rattus norvegicus; test: The concentration yielding a half maximal decrease of the 5-HTP was determined in rat limbic system.; type: functional
[30] = Half life in plasma after administration of 4 umol/kg dose intravenously; type: ADME, organism-based; settings: iv; method in brief: as §3

D(2) dopamine receptor, sequence (P61169 whole entry): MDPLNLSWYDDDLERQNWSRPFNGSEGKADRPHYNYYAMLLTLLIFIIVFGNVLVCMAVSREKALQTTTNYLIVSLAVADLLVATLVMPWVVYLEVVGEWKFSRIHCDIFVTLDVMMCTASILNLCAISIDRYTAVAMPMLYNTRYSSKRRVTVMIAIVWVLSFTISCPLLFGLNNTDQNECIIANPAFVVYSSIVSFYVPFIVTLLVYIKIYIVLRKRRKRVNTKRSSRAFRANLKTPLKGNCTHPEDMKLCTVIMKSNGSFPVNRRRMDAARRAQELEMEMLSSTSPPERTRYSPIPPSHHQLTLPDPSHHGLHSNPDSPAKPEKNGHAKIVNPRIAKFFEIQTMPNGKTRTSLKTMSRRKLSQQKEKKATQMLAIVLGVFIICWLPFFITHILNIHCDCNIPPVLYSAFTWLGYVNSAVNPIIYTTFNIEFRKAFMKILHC

In the case of `CCCN(CCC)[C@H]1CCc2ccc3[nH]cc(C=O)c3c2C1`, the pED50 (Rattus norvegicus [1]) is reported as 7.49, the ED50 (Rattus norvegicus [2]) is reported as “inactive” and the Ki (D(2) dopamine receptor) is reported as 3.59 µM. For the same molecule, the ED50 (Rattus norvegicus [3]) was 18%, the bioavailability [4] was 72% and the half-life [5] was 60 min. For the same molecule, the AUC [6] was 607 pM/kg, the pED50 (Rattus norvegicus [7]) was 5.36 and the pED50 (Rattus norvegicus [8]) was 6.94. For the same molecule, the Cmax [9] was 606 nM, the ED50 (Rattus norvegicus [10]) was 0.11 µmol/kg and the Tmax [11] was 48 min. It also gave an ED50 (Rattus norvegicus [12]) of 0.052 µmol/kg, an ED50 (Rattus norvegicus [13]) of 0.032 µmol/kg and a pED50 (Rattus norvegicus [14]) of 8.28. For the same molecule, the Tmax [15] was 2 min, the Cmax [16] was 849 nM and the ED50 (Rattus norvegicus [17]) was 4.33 µmol/kg. The Counts/30 min (Rattus norvegicus [18]) was 413 and the ED50 (Rattus norvegicus [19]) was “inactive”.

Molecule `CCCN(CCC)[C@@H]1CCc2ccc3[nH]c(C#N)cc3c2C1` [U-92,016-A] has a pED50 (Rattus norvegicus [1]) of 6.56, a Ki (D(2) dopamine receptor) of 0.538 µM and an ED50 (Rattus norvegicus [20]) of 0.079 µmol/kg. It also gave a bioavailability [4] of 63%, a pED50 (Rattus norvegicus [7]) of 5.69 and a Cmax [21] of 2570 nM. For the same molecule, the pED50 (Rattus norvegicus [8]) was 6.67, the ED50 (Rattus norvegicus [22]) was “inactive” and the Cmax [9] was 1120 nM. For the same molecule, the Tmax [11] was 75 min, the ED50 (Rattus norvegicus [23]) was 0.28 µmol/kg and the ED50 (Rattus norvegicus [24]) was 3.36 µmol/kg. For the same molecule, the ED50 (Rattus norvegicus [25]) was 55%, the AUC [26] was 1817 pM/kg and the Tmax [27] was 4 min. It also gave a pED50 (Rattus norvegicus [28]) of 5.47, a pED50 (Rattus norvegicus [14]) of 7.1 and an ED50 (Rattus norvegicus [29]) of 0.21 µmol/kg. The half-life [30] was 90 min, the ED50 (Rattus norvegicus [17]) was 2.01 µmol/kg and the Activity (Rattus norvegicus [18]) was 194 Counts 30min-1.
